Measurements from ChEMBL document CHEMBL1139833, “Synthesis and metabotropic glutamate receptor activity of S-oxidized variants of (-)-4-amino-2-thiabicyclo-[3.1.0]hexane-4,6-dicarboxylate: identification of potent, selective, and orally bioavailable agonists for mGlu2/3 receptors” (J Med Chem, 2007).
Blank lines part the entries; values can stand above or below the compound they belong to. Active and inactive are the calls of the source. The rule behind the calls is not given here.

How the values were obtained:
[1] = target: Metabotropic glutamate receptor 1 (Homo sapiens) (UniProt Q13255); test: Agonist activity at human mGluR1a assessed as effect on cAMP production in RGT cells upto 100 uM; assay type: functional, cell-based
Chain of Metabotropic glutamate receptor 1 (Homo sapiens) (Q13255 19-1194 limits assumed): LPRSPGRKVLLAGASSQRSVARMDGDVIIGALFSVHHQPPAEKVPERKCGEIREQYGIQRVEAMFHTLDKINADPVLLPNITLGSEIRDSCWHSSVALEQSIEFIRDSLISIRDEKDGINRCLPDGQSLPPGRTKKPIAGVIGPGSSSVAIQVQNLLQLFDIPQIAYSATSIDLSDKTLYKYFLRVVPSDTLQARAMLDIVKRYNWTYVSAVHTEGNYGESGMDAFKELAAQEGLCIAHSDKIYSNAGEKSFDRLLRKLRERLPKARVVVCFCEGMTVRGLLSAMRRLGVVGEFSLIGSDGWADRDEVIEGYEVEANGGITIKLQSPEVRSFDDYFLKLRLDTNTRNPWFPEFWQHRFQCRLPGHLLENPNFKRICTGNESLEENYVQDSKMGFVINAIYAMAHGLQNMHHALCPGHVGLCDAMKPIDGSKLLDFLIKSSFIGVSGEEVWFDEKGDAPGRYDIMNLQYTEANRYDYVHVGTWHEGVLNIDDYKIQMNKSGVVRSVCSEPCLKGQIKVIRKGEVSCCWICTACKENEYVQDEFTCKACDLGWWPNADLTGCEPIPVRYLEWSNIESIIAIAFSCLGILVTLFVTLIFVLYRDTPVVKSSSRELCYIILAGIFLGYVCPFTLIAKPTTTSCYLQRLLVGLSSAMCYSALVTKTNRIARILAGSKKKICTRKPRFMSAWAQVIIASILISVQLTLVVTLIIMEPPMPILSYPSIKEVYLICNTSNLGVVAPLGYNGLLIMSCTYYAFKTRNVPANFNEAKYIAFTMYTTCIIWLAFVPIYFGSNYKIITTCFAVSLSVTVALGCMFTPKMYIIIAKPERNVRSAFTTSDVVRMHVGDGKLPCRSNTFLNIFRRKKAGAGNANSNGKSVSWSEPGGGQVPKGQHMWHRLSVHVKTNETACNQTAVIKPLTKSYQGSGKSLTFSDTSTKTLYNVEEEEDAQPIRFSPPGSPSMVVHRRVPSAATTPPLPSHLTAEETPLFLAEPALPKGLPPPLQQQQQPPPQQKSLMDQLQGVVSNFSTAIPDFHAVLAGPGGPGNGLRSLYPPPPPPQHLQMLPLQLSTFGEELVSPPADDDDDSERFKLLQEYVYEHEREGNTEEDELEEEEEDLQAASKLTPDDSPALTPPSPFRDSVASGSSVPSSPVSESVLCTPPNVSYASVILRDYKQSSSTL
Method in brief: (§1)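 Compounds were tested at concentrations up to 100 µM for agonist or antagonist effects. Assays used RGT cells, which are AV12-664 cells coexpressing GLAST and recombinant human mGlu1a, mGlu5a, mGlu4a or mGlu7a.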

[2] = target: Metabotropic glutamate receptor 5 (Homo sapiens) (UniProt P41594); test: Agonist activity at human mGluR5a assessed as effect on cAMP production in RGT cells upto 100 uM; assay type: functional, cell-based; method in brief: as §1
Chain of Metabotropic glutamate receptor 5 (Homo sapiens) (P41594 21-1212 limits assumed): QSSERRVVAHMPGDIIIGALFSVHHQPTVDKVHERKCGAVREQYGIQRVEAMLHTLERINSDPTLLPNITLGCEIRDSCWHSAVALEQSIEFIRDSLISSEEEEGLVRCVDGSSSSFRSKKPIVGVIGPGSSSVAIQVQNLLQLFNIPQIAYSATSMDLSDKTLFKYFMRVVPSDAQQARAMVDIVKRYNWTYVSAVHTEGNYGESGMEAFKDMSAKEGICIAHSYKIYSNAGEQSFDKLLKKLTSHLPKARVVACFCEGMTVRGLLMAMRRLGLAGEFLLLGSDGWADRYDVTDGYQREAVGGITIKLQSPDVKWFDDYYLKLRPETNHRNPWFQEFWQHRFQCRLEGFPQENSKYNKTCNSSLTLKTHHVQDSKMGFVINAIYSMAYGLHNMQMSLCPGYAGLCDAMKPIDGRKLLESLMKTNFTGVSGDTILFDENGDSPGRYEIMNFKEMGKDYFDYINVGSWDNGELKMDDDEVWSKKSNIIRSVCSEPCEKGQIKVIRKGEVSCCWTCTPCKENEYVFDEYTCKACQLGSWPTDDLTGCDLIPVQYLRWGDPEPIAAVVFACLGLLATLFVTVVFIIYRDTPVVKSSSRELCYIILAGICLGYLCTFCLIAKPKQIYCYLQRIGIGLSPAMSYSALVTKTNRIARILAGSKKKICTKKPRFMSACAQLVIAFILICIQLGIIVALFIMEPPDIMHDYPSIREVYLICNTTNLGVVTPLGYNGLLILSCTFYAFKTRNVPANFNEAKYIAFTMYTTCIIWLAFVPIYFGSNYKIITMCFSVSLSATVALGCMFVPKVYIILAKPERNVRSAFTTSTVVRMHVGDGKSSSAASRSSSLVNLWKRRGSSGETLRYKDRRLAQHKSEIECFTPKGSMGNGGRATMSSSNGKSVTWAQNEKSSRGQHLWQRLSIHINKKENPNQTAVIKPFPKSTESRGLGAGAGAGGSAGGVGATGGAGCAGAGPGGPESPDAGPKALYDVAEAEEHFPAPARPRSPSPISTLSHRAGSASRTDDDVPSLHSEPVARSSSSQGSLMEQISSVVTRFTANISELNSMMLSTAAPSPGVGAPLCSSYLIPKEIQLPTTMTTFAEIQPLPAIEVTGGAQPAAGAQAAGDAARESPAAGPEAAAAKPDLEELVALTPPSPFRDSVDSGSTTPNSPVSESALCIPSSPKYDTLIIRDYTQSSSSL

[3] = target: Metabotropic glutamate receptor 4 (Homo sapiens) (UniProt Q14833); test: Agonist activity at human mGluR4a assessed as effect on cAMP production in RGT cells upto 100 uM; assay type: functional, cell-based; method in brief: as §1
Chain of Metabotropic glutamate receptor 4 (Homo sapiens) (Q14833 whole entry): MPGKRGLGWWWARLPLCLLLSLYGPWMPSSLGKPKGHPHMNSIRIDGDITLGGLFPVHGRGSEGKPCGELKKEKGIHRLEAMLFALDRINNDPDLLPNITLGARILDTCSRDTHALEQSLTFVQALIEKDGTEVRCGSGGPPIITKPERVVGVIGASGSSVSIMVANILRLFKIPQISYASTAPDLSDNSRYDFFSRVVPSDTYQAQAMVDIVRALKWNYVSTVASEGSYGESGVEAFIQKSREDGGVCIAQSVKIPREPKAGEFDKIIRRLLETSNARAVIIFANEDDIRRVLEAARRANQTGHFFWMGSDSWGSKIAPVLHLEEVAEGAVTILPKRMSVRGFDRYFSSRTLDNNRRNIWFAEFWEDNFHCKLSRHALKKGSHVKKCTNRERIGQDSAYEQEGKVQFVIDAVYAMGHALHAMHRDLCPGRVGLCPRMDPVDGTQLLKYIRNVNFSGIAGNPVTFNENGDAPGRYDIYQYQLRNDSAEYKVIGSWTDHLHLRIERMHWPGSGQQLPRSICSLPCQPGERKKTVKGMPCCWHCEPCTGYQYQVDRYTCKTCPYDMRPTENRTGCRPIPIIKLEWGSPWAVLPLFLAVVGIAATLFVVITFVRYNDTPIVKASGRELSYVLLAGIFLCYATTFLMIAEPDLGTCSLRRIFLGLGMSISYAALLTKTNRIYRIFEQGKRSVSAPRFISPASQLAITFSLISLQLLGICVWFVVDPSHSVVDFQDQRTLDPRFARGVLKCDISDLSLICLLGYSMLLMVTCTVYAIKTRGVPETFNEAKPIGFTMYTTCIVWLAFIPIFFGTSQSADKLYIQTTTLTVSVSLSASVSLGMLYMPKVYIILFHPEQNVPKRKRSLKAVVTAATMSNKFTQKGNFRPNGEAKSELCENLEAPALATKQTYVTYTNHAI

[4] = target: Metabotropic glutamate receptor 7 (Homo sapiens) (UniProt Q14831); test: Agonist activity at human mGluR7a assessed as effect on cAMP production in RGT cells upto 100 uM; assay type: functional, cell-based; method in brief: as §1
Chain of Metabotropic glutamate receptor 7 (Homo sapiens) (Q14831 whole entry): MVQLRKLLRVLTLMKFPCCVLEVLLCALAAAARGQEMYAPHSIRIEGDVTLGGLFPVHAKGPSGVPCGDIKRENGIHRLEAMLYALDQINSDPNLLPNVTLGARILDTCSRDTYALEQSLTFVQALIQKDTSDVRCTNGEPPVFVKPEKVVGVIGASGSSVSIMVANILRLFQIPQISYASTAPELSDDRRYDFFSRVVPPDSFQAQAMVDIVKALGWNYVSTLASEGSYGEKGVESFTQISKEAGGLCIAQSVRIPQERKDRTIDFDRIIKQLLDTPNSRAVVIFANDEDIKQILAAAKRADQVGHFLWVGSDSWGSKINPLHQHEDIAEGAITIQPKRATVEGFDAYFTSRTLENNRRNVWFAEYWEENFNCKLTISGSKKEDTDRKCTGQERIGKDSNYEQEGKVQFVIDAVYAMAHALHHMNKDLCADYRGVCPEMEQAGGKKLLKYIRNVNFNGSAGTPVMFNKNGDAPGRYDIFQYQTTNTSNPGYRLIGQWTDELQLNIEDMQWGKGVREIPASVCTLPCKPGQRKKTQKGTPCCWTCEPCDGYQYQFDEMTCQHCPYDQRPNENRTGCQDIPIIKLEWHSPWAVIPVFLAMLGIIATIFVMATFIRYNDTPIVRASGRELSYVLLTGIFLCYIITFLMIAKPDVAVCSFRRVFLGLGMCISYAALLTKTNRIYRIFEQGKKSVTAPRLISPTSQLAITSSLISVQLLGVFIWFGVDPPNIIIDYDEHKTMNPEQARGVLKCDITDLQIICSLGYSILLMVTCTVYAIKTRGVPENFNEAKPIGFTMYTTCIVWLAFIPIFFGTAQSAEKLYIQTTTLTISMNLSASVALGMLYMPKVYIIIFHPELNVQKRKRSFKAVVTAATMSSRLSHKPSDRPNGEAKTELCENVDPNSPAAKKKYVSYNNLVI

[5] = target: Metabotropic glutamate receptor 1 (Homo sapiens) (UniProt Q13255); test: Antagonist activity against human mGluR1a assessed as effect on cAMP production in RGT cells upto 100 uM; assay type: functional, cell-based; method in brief: as §1
[6] = target: Metabotropic glutamate receptor 5 (Homo sapiens) (UniProt P41594); test: Antagonist activity against human mGluR5a assessed as effect on cAMP production in RGT cells upto 100 uM; assay type: functional, cell-based; method in brief: as §1
[7] = target: Metabotropic glutamate receptor 4 (Homo sapiens) (UniProt Q14833); test: Antagonist activity against human mGluR4a assessed as effect on cAMP production in RGT cells upto 100 uM; assay type: functional, cell-based; method in brief: as §1
[8] = target: Metabotropic glutamate receptor 7 (Homo sapiens) (UniProt Q14831); test: Antagonist activity against human mGluR7a assessed as effect on cAMP production in RGT cells upto 100 uM; assay type: functional, cell-based; method in brief: as §1
[9] = target: T1, Metabotropic glutamate receptor 3 (Homo sapiens, UniProt Q14832); test: Agonist activity at human mGluR3 assessed as effect on cAMP production in RGT cells; assay type: functional, cell-based
T1 sequence (Q14832 whole entry): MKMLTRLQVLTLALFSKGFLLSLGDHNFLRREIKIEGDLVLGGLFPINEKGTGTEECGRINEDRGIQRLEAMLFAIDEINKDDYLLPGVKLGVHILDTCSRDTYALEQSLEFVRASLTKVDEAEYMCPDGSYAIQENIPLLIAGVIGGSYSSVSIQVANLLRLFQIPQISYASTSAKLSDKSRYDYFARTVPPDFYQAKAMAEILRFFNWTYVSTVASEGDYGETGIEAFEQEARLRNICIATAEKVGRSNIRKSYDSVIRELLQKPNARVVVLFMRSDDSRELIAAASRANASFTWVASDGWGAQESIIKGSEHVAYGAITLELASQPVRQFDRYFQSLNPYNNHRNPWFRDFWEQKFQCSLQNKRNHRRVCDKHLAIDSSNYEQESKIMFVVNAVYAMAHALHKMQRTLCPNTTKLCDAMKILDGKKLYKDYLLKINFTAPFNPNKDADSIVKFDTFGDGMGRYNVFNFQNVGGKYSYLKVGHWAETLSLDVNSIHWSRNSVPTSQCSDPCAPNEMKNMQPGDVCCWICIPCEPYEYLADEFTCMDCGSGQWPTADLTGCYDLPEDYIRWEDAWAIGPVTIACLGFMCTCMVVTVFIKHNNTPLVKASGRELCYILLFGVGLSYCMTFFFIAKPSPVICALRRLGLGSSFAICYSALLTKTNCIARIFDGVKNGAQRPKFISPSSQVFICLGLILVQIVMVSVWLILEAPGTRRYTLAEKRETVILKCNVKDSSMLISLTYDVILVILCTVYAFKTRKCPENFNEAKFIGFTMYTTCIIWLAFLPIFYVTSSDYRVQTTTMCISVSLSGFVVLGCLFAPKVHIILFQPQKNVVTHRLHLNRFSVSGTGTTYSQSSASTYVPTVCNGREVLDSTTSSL
Method in brief: (§2)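 cAMP second-messenger responses measured in RGT cells. These are non-neuronal AV12-664 cells coexpressing the glutamate transporter GLAST, to minimize glutamate activity, plus the recombinant human receptor (mGlu2, mGlu3 or mGlu8). Agonist EC50 determined.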

[10] = target: T1, Metabotropic glutamate receptor 3; test: Displacement of [3H]LY341495 from human recombinant mGluR3 in RGT cells; assay type: cell-based
Method in brief: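 Radioligand binding on membranes carrying recombinant human mGlu2 or mGlu3, displacing the antagonist [3H]LY341495. Ki was calculated from IC50 by the Cheng-Prusoff equation. Values are the mean of at least three separate experiments.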

[11] = target: Metabotropic glutamate receptor 2 (Homo sapiens, UniProt Q14416); test: Agonist activity at human mGluR2 assessed as effect on cAMP production in RGT cells; assay type: functional, cell-based; method in brief: as §2
[12] = system: Rattus norvegicus; test: Plasma concentration in Fischer 344 rat at 10 mg/kg, po after 0.5 hrs; assay type: ADME, organism-based; set-up: dose 10 mg/kg, route oral; details: in vivo
Method in brief: (§3)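 Plasma levels in fasted male Fischer 344 rats after a 10 mg/kg oral dose in pH 7 water (NaOH), quantified by positive-ion electrospray LC/MS/MS. Main protocol sampled at 0.08/0.25–24 h, n=3 rats per time point. A variant oral-only arm used n=6 rats with samples at 0.5, 1, 2, 3, 4 and 6 h.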

[13] = system: Rattus norvegicus; test: Plasma concentration in Fischer 344 rat at 10 mg/kg, po after 1 hrs; assay type: ADME, organism-based; set-up: dose 10 mg/kg, route oral; details: in vivo; method in brief: as §3
[14] = system: Rattus norvegicus; test: Plasma concentration in Fischer 344 rat at 10 mg/kg, po after 2 hrs; assay type: ADME, organism-based; set-up: dose 10 mg/kg, route oral; details: in vivo; method in brief: as §3
[15] = system: Rattus norvegicus; test: Plasma concentration in Fischer 344 rat at 10 mg/kg, po after 3 hrs; assay type: ADME, organism-based; set-up: dose 10 mg/kg, route oral; details: in vivo; method in brief: as §3
[16] = system: Rattus norvegicus; test: Plasma concentration in Fischer 344 rat at 10 mg/kg, po after 4 hrs; assay type: ADME, organism-based; set-up: dose 10 mg/kg, route oral; details: in vivo; method in brief: as §3
[17] = system: Rattus norvegicus; test: Plasma concentration in Fischer 344 rat at 10 mg/kg, po after 6 hrs; assay type: ADME, organism-based; set-up: dose 10 mg/kg, route oral; details: in vivo; method in brief: as §3
[18] = Plasma concentration in Fischer 344 rat at 10 mg/kg, po after 8 hrs; assay type: ADME, organism-based; set-up: dose 10 mg/kg, route oral; method in brief: as §3
[19] = Plasma concentration in Fischer 344 rat at 10 mg/kg, po after 16 hrs; assay type: ADME, organism-based; set-up: dose 10 mg/kg, route oral; method in brief: as §3
[20] = Plasma concentration in rat at 10 mg/kg, po after 24 hrs; assay type: ADME, organism-based; set-up: dose 10 mg/kg, route oral; method in brief: as §3
[21] = system: Rattus norvegicus; test: Reduction of PCP-induced ambulations in Sprague-Dawley rat at 3 mg/kg, po; assay type: functional; set-up: scale not given: the % may be the effect or the level left
Method in brief: (§4)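 Male Sprague-Dawley rats (225-274 g) fasted 12-18 h and habituated 30 min to the test cage. Test drug or vehicle was given orally 2 h before PCP (5 mg/kg s.c.) or 0.9% NaCl. Horizontal photobeam breaks were counted over 60 min, n=8-13 per group.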

[22] = system: Rattus norvegicus; test: Reduction of PCP-induced ambulations in Sprague-Dawley rat at 10 mg/kg, po; assay type: functional; set-up: scale not given: the % may be the effect or the level left; method in brief: as §4
[23] = system: Rattus norvegicus; test: Inhibition of PCP-induced ambulations in Sprague-Dawley rat after oral administration; assay type: functional; method in brief: as §4
[24] = target: Metabotropic glutamate receptor 8 (Homo sapiens, UniProt O00222); test: Agonist activity at human mGluR8 assessed as effect on cAMP production in RGT cells; assay type: functional, cell-based; method in brief: as §2
[25] = AUC (0-24h) in Fischer 344 rat at 10 mg/kg, iv; assay type: ADME, organism-based; set-up: time < 24 hr, dose 10 mg/kg, route intravenous; details: plasma
Method in brief: (§5)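 Male Fischer 344 rats fasted overnight, food returned 4 h post dose, water ad libitum. Doses were in water brought to pH 7 with NaOH, given i.v. (2.5 or 10 mg/kg) or p.o. (10 mg/kg). Nine rats per dose group, three per time point, with blood taken over 0.08–24 h. Plasma measured by LC/MS/MS.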

[26] = system: Rattus norvegicus; test: AUC (0-24h) in Fischer 344 rat at 10 mg/kg, po; assay type: ADME, organism-based, Plasma; set-up: time < 24 hr, dose 10 mg/kg, route oral; details: rat, in vivo, 24 h; method in brief: as §5
[27] = system: Rattus norvegicus; test: Cmax in Fischer 344 rat at 10 mg/kg, iv; assay type: ADME, organism-based; set-up: dose 10 mg/kg, route intravenous; details: in vivo; method in brief: as §5
[28] = system: Rattus norvegicus; test: Cmax in Fischer 344 rat at 10 mg/kg, po; assay type: ADME, organism-based; set-up: dose 10 mg/kg, route oral; details: in vivo; method in brief: as §5
[29] = Tmax in Fischer 344 rat at 10 mg/kg, iv; assay type: ADME, organism-based; set-up: dose 10 mg/kg, route intravenous; details: in vivo; method in brief: as §5
[30] = Tmax in Fischer 344 rat at 10 mg/kg, po; assay type: ADME, organism-based; set-up: dose 10 mg/kg, route oral; details: Fischer 344, rat, in vivo; method in brief: as §5
[31] = Oral bioavailability in Fischer 344 rat at 10 mg/kg, po; assay type: ADME, organism-based; details: in vivo; method in brief: as §5
[32] = system: Rattus norvegicus; test: Impairment of rotarod performance in Sprague-Dawley rat at 3 mg/kg, po after 2 hrs; assay type: functional, organism-based; set-up: dose 3 mg/kg
Method in brief: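 Fasted Sprague-Dawley rats were trained on a rotorod at 4 rpm over four trials. Rats holding on for 60 s were retested 30 min before dosing, then given oral drug or vehicle. They were tested again 2 h later for up to 60 s. Read-out is mean seconds on the rod, n=8 per group.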

- Activity [1]: inactive
- Activity [2]: inactive
- Activity [3]: inactive
- Activity [4]: inactive
- Activity [5]: inactive
- Activity [6]: inactive
- Activity [7]: inactive
- Activity [8]: inactive
Structure (SMILES): N[C@@]1(C(=O)O)CC[C@H]2[C@H](C(=O)O)[C@H]21

- EC50 [9]: 1.4 nM
- Ki [10]: 0.17 nM
- EC50 [11]: 0.089 nM
- Cp [12]: 7495 ng/mL
- Cp [13]: 3244 ng/mL
- Cp [14]: 2895 ng/mL
- Cp [15]: 699 ng/mL
- Cp [16]: 726 ng/mL
- Cp [17]: 311 ng/mL
- concentration at 8 h [18]: 202 ng/mL
- concentration at 16 h [19]: 34 ng/mL
- concentration at 24 h [20]: 3 ng/mL
- EC50 [24]: 3070 nM
- AUC(0-t) at 24 h [25]: 13000 ng·h/mL
- AUC [26]: 13000 ng·h/mL
- Cmax [27]: 29000 ng/mL
- Cmax [28]: 7500 ng/mL
- Tmax [29]: 0 h
- Tmax [30]: 30 min
- bioavailability [31]: 100%
Structure (SMILES): N[C@@]1(C(=O)O)C[S+]([O-])[C@H]2[C@H](C(=O)O)[C@H]21 (stereo in doubt; (+)-11) [listing 1 of 2 here]
- Activity [21]: 98%
- Activity [22]: 98%
- ED50 [23]: 2.3 mg/kg

Second part, the compound before the results:

Structure (SMILES): N[C@@]1(C(=O)O)CO[C@H]2[C@H](C(=O)O)[C@H]21
- Activity [1]: inactive
- Activity [2]: inactive
- Activity [3]: inactive
- Activity [4]: inactive
- Activity [5]: inactive
- Activity [6]: inactive
- Activity [7]: inactive
- Activity [8]: inactive

Structure (SMILES): N[C@@]1(C(=O)O)CS[C@H]2[C@H](C(=O)O)[C@H]21
- Activity [1]: inactive
- Activity [2]: inactive
- Activity [3]: inactive
- Activity [4]: inactive
- Activity [5]: inactive
- Activity [6]: inactive
- Activity [7]: inactive
- Activity [8]: inactive

Structure (SMILES): N[C@@]1(C(=O)O)C[S+]([O-])[C@H]2[C@H](C(=O)O)[C@H]21 (stereo in doubt; (+)-11) [listing 2 of 2 here]
- Activity [32]: Active
- Activity [1]: inactive
- Activity [2]: inactive
- Activity [3]: inactive
- Activity [4]: inactive
- Activity [5]: inactive
- Activity [6]: inactive
- Activity [7]: inactive
- Activity [8]: inactive
